Assay results published in ChEMBL document CHEMBL4616681, “Discovery of 3-Pyridyl Isoindolin-1-one Derivatives as Potent, Selective, and Orally Active Aldosterone Synthase (CYP11B2) Inhibitors” (J Med Chem, 2020).
Converted amounts (≈) assume the structure as drawn.

Columns and labels:
[1] = target: T1, Cytochrome P450 11B2, mitochondrial (Homo sapiens, UniProt P19099); assay: Inhibition of human CYP11B2 expressed in human renal leiomyoblastoma cells harboring FDXR/FDX using 1-deoxycorticosterone as substrate by HTRF assay; format: cell-based
T1 sequence (P19099 whole entry): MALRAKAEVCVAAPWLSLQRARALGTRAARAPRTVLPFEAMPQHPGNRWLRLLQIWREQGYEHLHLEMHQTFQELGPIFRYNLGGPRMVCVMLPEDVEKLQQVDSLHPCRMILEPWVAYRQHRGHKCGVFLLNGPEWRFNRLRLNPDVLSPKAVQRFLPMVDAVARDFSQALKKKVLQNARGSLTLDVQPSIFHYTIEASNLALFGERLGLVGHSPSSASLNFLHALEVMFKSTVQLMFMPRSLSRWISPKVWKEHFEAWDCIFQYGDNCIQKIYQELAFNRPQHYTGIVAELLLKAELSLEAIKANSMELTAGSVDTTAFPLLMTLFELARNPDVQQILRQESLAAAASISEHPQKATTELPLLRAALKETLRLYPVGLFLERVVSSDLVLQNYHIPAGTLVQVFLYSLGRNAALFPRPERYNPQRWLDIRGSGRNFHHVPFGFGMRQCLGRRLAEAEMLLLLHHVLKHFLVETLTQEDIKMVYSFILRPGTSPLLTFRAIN
Procedure, shortened: (§1)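 Cells with endogenous FDXR/FDX and no detectable CYP11B activity, stably transfected (CMV promoter, neomycin selection, G-418 400 µg/mL) with CYP11B1 or CYP11B2 of the named species. Assayed in DMEM/F12 with 2.5% charcoal-treated FCS. Substrate 1 µM 11-deoxycorticosterone (B2) or 11-deoxycortisol (B1), 16 hr. Aldosterone or cortisol in supernatant measured by HTRF. IC50 from 4-parameter MMF fit; selectivity factor is the B1/B2 IC50 ratio.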

[2] = Selectivity ratio of IC50 for human CYP11B1 expressed in human renal leiomyoblastoma cells harboring FDXR/FDX to IC50 for human CYP11B2 expressed in human renal leiomyoblastoma cells harboring FDXR/FDX; format: cell-based; procedure, shortened: as §1
[3] = Inhibition of cynomolgus monkey CYP11B2 expressed in human G401 cells using 1-deoxycorticosterone as substrate by HTRF assay; format: cell-based, Macaca fascicularis; settings: g-401; procedure, shortened: as §1
[4] = Selectivity ratio of IC50 for cynomolgus monkey CYP11B1 expressed in human G401 cells to IC50 for cynomolgus monkey CYP11B2 expressed in human G401 cells; format: cell-based; procedure, shortened: as §1
[5] = Intrinsic clearance in rat liver microsomes preincubated for 10 mins followed by NADPH regenerating system addition and measured up to 30 mins by LC/MS-MS analysis; format: ADME, Microsome
Procedure, shortened: (§2)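 Liver microsomes at 0.5 mg protein/mL in 100 mM potassium phosphate, pH 7.4. Compound preincubated 10 min at 37 °C. Intrinsic clearance scaled using the well-stirred liver model.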

[6] = target: T2, Cytochrome P450 11B1, mitochondrial (Homo sapiens, UniProt P15538); assay: Inhibition of human CYP11B1 expressed in human renal leiomyoblastoma cells harboring FDXR/FDX using 1-deoxycortisol as substrate by HTRF assay; format: ADME, cell-based; procedure, shortened: as §1
T2 sequence (P15538 whole entry): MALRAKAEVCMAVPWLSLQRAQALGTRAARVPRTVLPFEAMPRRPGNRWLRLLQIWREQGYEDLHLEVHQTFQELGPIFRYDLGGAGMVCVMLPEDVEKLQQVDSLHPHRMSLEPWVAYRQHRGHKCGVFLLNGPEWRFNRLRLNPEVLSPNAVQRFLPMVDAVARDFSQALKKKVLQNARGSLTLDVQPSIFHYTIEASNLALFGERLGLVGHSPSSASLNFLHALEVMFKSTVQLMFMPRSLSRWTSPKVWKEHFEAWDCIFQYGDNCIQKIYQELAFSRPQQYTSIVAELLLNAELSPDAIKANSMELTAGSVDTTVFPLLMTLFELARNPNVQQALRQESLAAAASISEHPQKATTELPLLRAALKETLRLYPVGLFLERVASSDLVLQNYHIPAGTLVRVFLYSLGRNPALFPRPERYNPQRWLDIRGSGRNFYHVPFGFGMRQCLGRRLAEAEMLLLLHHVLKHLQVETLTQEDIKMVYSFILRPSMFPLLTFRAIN

[7] = Intrinsic clearance in human liver microsomes preincubated for 10 mins followed by NADPH regenerating system addition and measured up to 30 mins by LC/MS-MS analysis; format: ADME, Microsome; settings: read-out: CLH; procedure, shortened: as §2
[8] = Intrinsic clearance in mouse liver microsomes preincubated for 10 mins followed by NADPH regenerating system addition and measured up to 30 mins by LC/MS-MS analysis; format: ADME, Microsome; procedure, shortened: as §2
[9] = Octanol-water distribution coefficient, log D of the compound by carrier-mediated distribution system; format: physicochemical
[10] = Permeability of the compound measured at 18 hrs by PAMPA; format: ADME; settings: read-out: permeability
Procedure, shortened: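 PAMPA sandwich format. Donor: compound diluted to 150 μM (DMSO <2%) in 0.05 M MOPSO pH 6.5 with 0.5% glycocholic acid. Acceptor: 0.05 M MOPSO pH 6.5. Membrane of 10% egg lecithin with 0.5% cholesterol in dodecane. Donor measured at start; acceptor and donor measured at ~18 hr.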

[11] = Solubility of the compound in phosphate buffer at pH 6.5 shaken for 2 hrs followed by overnight incubation; format: physicochemical
Procedure, shortened: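 Lyophilisation solubility assay run in duplicate from 10 mM DMSO stock. DMSO evaporated and residue redissolved in 0.05 M phosphate, pH 6.5. Stirred 1 hr, shaken 2 hr, left overnight, then filtered. Filtrate and a 1/10 dilution analysed by HPLC-UV against a four-point calibration.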

[12] = Plasma clearance in Wister-Han rat at 1 mg/kg, iv administered as single dose by LC/MS-MS analysis; format: ADME, organism-based; settings: Wistar-Han
Procedure, shortened: (§3)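 Male Wistar-Han rats, single dose. IV 1 mg/kg, compound at 0.5 mg/mL in NMP:saline 30/70 (v/v). Oral 3 mg/kg, 0.25 mg/mL in 2% Klucel with 0.1% Polysorbate 80. Three rats per time point. Heparinized blood taken at eight (iv) or seven (po) time points, plasma stored at -20 °C. Plasma levels by LC/MS-MS. Non-compartmental analysis.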

[13] = AUC (0 to infinity) in Wister-Han rat at 3 mg/kg, po administered as single dose by LC/MS-MS analysis; format: ADME, organism-based; design: dose 3 mg/kg, route oral, time infinity; settings: Wistar-Han, in vivo; procedure, shortened: as §3
[14] = Oral bioavailability in Wister-Han rat at 3 mg/kg administered as single dose by LC/MS-MS analysis; format: ADME, organism-based; settings: Wistar-Han, in vivo; procedure, shortened: as §3
Cytochrome P450 3A4 = Cytochrome P450 3A4 (Homo sapiens, UniProt P08684); assay: Inhibition of CYP3A4 (unknown origin); format: ADME
Cytochrome P450 3A4, sequence (P08684 whole entry): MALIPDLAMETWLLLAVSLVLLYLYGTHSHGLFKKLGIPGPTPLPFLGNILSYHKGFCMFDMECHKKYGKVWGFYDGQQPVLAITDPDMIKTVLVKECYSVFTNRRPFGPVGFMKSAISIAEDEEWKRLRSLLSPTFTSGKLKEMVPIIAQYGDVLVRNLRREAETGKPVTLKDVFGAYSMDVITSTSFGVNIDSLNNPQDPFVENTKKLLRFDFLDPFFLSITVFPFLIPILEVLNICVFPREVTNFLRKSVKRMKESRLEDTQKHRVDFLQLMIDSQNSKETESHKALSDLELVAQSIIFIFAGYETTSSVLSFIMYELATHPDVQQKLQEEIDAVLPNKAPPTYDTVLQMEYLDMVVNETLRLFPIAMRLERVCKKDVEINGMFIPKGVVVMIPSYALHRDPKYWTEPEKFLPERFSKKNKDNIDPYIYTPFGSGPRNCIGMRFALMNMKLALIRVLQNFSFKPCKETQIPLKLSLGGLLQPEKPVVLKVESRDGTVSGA

Cytochrome P450 2D6 = Cytochrome P450 2D6 (Homo sapiens, UniProt P10635); assay: Inhibition of CYP2D6 (unknown origin); format: ADME
Cytochrome P450 2D6, sequence (P10635 whole entry): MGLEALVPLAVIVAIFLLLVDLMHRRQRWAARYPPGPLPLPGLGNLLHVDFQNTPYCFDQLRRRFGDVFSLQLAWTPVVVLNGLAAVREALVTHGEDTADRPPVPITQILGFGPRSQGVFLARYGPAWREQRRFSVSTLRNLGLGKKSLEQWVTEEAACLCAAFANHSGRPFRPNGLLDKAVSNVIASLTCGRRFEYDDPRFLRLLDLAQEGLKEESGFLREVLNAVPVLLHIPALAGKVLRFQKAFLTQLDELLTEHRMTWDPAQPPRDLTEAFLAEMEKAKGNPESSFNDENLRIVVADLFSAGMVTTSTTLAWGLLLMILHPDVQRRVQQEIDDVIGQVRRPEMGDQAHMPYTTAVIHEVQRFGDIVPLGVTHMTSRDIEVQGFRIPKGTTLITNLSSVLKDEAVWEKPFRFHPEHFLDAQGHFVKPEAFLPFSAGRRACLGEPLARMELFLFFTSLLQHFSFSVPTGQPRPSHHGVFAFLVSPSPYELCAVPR

Cytochrome P450 2C9 = Cytochrome P450 2C9 (Homo sapiens, UniProt P11712); assay: Inhibition of CYP2C9 (unknown origin); format: ADME
Cytochrome P450 2C9, sequence (P11712 whole entry): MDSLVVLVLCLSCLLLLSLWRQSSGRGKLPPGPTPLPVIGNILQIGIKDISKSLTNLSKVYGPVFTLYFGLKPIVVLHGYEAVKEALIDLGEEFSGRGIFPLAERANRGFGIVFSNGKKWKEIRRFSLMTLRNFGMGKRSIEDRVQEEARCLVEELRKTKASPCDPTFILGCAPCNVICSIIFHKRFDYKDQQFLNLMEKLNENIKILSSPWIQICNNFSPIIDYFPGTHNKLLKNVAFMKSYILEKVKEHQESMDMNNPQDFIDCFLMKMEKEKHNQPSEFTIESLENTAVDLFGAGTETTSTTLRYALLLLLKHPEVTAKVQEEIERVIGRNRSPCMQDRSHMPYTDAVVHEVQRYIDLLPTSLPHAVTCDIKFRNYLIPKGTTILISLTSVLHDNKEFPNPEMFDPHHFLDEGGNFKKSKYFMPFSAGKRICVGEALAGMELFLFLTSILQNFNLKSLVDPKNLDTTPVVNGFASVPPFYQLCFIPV

Structure (SMILES)	IC50 [1] [nM]	Ratio IC50 [2]	IC50 [3] [nM]	Ratio IC50 [4]	predicted hepatic clearance (CLH) [5] [mL/min/kg]	IC50 [6] [nM]	predicted hepatic clearance [7] [mL/min/kg]	predicted hepatic clearance (CLH) [8] [mL/min/kg]	logD [9]	Papp at 18 h [10] [×10⁻⁶ cm/s]	solubility at 2 h [11] [µg/mL]	clearance [12] [mL/min/kg]	AUC(0-inf) [13] [ng·h/mL]	bioavailability [14] [%]	IC50 (Cytochrome P450 3A4) [nM]	IC50 (Cytochrome P450 2D6) [nM]	IC50 (Cytochrome P450 2C9) [nM]
CCS(=O)(=O)N1CC2(CN(c3cncc(N4C(=O)c5ccc(Cl)cc5C4(C)C)c3)C2)C1	16	855	1	19700	0.87												
O=C1c2ccc(Cl)cc2CN1c1cccnc1	179	60				10700	12.8	76.5	2.52								
Cc1ccncc1C(=O)N1CC(Oc2cncc(N3C(=O)c4ccc(Cl)cc4C3(C)C)c2)C1	4	553	0.9	1770	10.4					5.4	290 (≈ 626 µM)	15.8	1020	40			
CS(=O)(=O)N[C@@H]1CCCc2c1cncc2N1CCc2cc(Cl)ccc2C1=O	76	68			< 20.2	5150	< 3.5										
CC1(C)CN(c2cccnc2)C(=O)c2ccc(Cl)cc21	1540	> 7				> 10000									> 50000	> 50000	> 50000
CCC(=O)N[C@@H]1CCCc2c1cncc2N1Cc2cc(Cl)ccc2C1=O	28	186				5210	< 3.5	< 20.2	2.14	3.63	> 460						
CCS(=O)(=O)N1CCC(c2cncc(N3C(=O)c4ccc(Cl)cc4C3(C)C)c2)CC1	3	106	0.4	430	35.1					4.01	39 (≈ 87.1 µM)	29.7	1460	87			
N#Cc1ccc2c(c1)CN(c1cccnc1)C2=O	232	67				15500	8.7	45.6	1.35								
CC(=O)N[C@@H]1CCCc2c1cncc2N1CCc2cc(Cl)ccc2C1=O	54	73			< 20.2	3920	4.3										
